This is a sample that favours compounds with a hit; in the whole collection about 2.1% have one here.
PKA-R1A activ = activates the PKA-R1A holoenzyme complex. AID 504707. activation, % at 11.4 µM. PKA-R1A dissociation, Cy5-IP20 fluorescence polarization; scaled: DMSO 0%, 113 µM cGMP 100%. 340,000 tested, 0.083% active;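 active = percent activation above the mean of all tested compounds plus 3 SD, cut at about 19% in these data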;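 also: higher means more PKAc released from R1A so a rise in polarization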
SR-BI HDL uptake = inhibitors of mouse SR-BI mediated HDL lipid uptake; Q61009; inhibition, % at 12.5 µM; AID 488896; 320,000 tested, 0.96% active; ldlA[mSR-BI] CHO cells, DiI-HDL uptake fluorescence, 3 h;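 active = mean replicate inhibition of at least 70% and a set share of replicates each scoring 70 or more; inconclusive = meets just one of the two criteria; inactive = fails both criteria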;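 also: 0% = median of neutral control wells and 100% = median of positive control wells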
CDK5 p35 inh = blocks human CDK5/p35 kinase activity. 330,000 tested, 0.01% active. Q00535+Q15078. AID 488839. inhibition, % at 10 µM. Recombinant CDK5/p35, ADP-Glo luminescence, 60 min;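 active = highest replicate inhibition of at least 50% and at least 75% of replicates reaching 50%; inconclusive = only one of the two criteria met; inactive = both criteria failed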;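 also: plate controls were DMSO neutral control for no effect and GW8510 at 10 µM for full effect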
SR-BI DiI-HDL act = SR-BI HDL lipid transfer activation; CHO ldlA[mSR-BI] cells, DiI-HDL uptake fluorescence, 3 h; 100 = double the neutral-control signal; activation, % at 12.5 µM; 320,000 tested, 0.096% active;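 active = mean replicate activation of at least 60% and every replicate at or above 60%; inconclusive = mean or all-replicate condition met, but not both; inactive = mean below 60% and not all replicates reaching 60%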;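 also: 0% = median plate neutral-control signal and 100% = twice that signal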
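system = CHO ldlA[mSR-BI] cells, LDL receptor-null, SR-BI overexpressing | medium = Ham's F12 with 0.5% BSA, HEPES 25 mM, pH 7.4 | probe or stimulus = DiI-HDL 10 µg/mL | compound dosing = single-point compound dose | incubation = compound exposure 3 h, 37 °C | technique = DiI fluorescence, bottom read | read-out = cell-associated DiI fluorescence as measure of HDL uptake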
dFosB act = mouse delta FosB homodimer activation. P13346. purified delta FosB, TAMRA-CDK5 oligo fluorescence polarization; percent of positive-control signal above neutral wells. activation, % at 25 µM. 340,000 tested, 0.99% active;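 active = mean activation above about 17%, with every replicate also reaching it, limit read from the data, passing the limit was not always enough; inconclusive = only one of the two conditions met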
PKA-R2B act = PKA-R2B complex activation | 340,000 tested, 0.079% active | activation, % at 11.4 µM | PKA-R2B holoenzyme dissociation, Cy5-IP20 fluorescence polarization; R2B truncated from residue 108, S112A mutant; 0% DMSO only, 100% 113 µM cGMP | P22694+P31323;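 active = activation above a cutoff set at the mean over all compounds plus 3 SD, cut at about 18% in these data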;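 also: higher means more holoenzyme dissociation and a rise in polarization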
Target sequence (P31323 whole entry, looked up, other chains not shown, the tested form may be a part): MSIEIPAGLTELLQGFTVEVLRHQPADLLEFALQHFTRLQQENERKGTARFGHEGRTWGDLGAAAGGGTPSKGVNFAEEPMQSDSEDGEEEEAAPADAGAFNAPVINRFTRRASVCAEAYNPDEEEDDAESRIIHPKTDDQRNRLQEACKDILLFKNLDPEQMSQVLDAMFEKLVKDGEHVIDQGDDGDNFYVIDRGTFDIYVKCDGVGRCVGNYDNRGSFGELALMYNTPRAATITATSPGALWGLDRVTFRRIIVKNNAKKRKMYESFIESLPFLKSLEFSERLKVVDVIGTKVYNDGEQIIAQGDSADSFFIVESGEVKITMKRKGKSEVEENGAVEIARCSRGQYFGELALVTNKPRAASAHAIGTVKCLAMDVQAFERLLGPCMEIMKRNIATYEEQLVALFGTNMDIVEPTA
* marks the source's active call; other numbers are inactive results; ? = inconclusive; / = no result shown.

SMILES	PKA-R1A activ	SR-BI HDL uptake	CDK5 p35 inh	SR-BI DiI-HDL act	dFosB act	PKA-R2B act
CCCCNc1c(-c2cccc(-c3ccc(OC)cc3)c2)nc2ccc(C)cn12	-1	44	1	-44	0	-8
COc1ccc(OC)c(/C=N/NC(=O)c2ccc(N(C)S(=O)(=O)c3ccccc3)cc2)c1	-7	51	-1	-51	-2	-11
CN(C)c1ccc(C=c2c3ccccc3n3c2cc(-c2ccccc2)[n+]3C)cc1	0	-58	4	58	100*	9
COc1cc(/C=N/Nc2nncc3ccccc23)cc(OC)c1OC	2	57	3	-57	-7	6
Cc1ccc(OCc2cc(C(=O)N3CCCC(C)C3)no2)cn1 (stereo not drawn)	6	/	/	/	/	7
N/C(=N\OC(=O)c1ccccc1)c1ccn[nH]1	-10	-5	5	5	-9	3
Cc1ccc(N(CC(=O)NC2CCCCC2)C(=O)CCCC(=O)Nc2ccccn2)cc1	-2	/	1	/	-10	-11
COc1ccc(NC(=O)c2cc(C3CC3)nc3c2cnn3C(C)C)cc1OC	-2	74*	0	-74	-2	-7
O=C(NCc1ccccc1)c1onc(CSc2ccc(Cl)cc2)c1C(=O)NCc1ccccc1	2	-30	-2	30	3	2
CCOc1cc(/C=N/N=C(N)N)ccc1OCc1ccc(Cl)cc1	-9	-14	0	14	56*	-5
Cc1cccc(N=Nc2c(N)n[nH]c2-c2ccc(Cl)cc2)c1	2	71*	1	-71	-6	1
Cc1ccc(S(=O)(=O)N(C)c2ccc(OCC(=O)Nc3ccc(S(C)(=O)=O)cc3)cc2)cc1	1	9	-2	-9	-8	-5
CCCN(CCC)CCCNC(=O)c1cc2c(=O)[nH]c3ccccc3c2s1	5	35	1	-35	-41	-6
NC(=O)COc1ccc(/C=N\NC(=O)CC(=O)NCCc2ccccc2)cc1	-8	-26	1	26	4	-5
Cc1cc(OCC(=O)N2CCN(c3ccccn3)CC2)c(C)cc1Br	-12	-12	-1	/	1	-2
OC1CCCN(Cc2cn(Cc3ccccc3)nc2-c2cc3ccccc3o2)C1 (stereo not drawn)	-12	-3	3	3	-7	3
COc1cc2nc(NCC3CCCO3)n3nc(-c4cccnc4)nc3c2cc1OC (stereo not drawn)	-14	54	-1	-54	1	-2
CCOc1ccc(CCNC(=O)c2cccc(S(=O)(=O)N3CCN(C(C)=O)CC3)c2)cc1OCC	6	52	0	-52	-8	3
NC(=S)N/N=C/c1ccc(-c2cccc([N+](=O)[O-])c2)o1	1	78*	-1	-78	-14	-6
CN(C(=O)C1CCCCC1)C1(C)CCS(=O)(=O)C1 (stereo not drawn)	5	-9	3	9	-5	-4
CCn1ncc(C(=O)Nc2ccc([N+](=O)[O-])cc2OC)c1C	-3	12	1	-12	-7	2
O=C1CC(SC(=Nc2ccccc2)Nc2ccccc2)C(=O)N1c1ccc(Cl)cc1 (stereo not drawn)	-6	71*	-1	-71	3	4
O=C(Nc1ccc(NC(=O)c2ccccn2)cc1)C(=O)Nc1ccc2c(c1)OCCO2	4	16	0	-16	19*	0
CC(=O)Nc1cccc(OCC(=O)Nc2cccc(S(=O)(=O)N3CCCC3)c2)c1	6	-450	1	449*	-10	6
Cc1cccc(C(=O)N2CCN(S(=O)(=O)N3CCCCCC3)CC2)c1	-1	-1	1	1	-7	-3
SMILES	PKA-R1A activ	SR-BI HDL uptake	CDK5 p35 inh	SR-BI DiI-HDL act	dFosB act	PKA-R2B act
CCN(CC)CCn1c2ccccc2c2nc3ccc([N+](=O)[O-])cc3cc21	/	26	-1	-26	51*	/
CSCCC(NC(=O)c1ccccc1Br)C(=O)N1CCCC(C(F)(F)F)C1 (stereo not drawn)	-1	-8	-1	8	-2	4
CCOc1ccc(S(=O)(=O)N2CCCC(C(=O)NC3CC3)C2)cc1Cl (stereo not drawn)	-10	-14	0	14	0	-5
CC1(C)NC(=O)N(CCC(=O)Nc2ccc(C(C)(C)C)cc2)C1=O	2	/	/	/	/	-1
CCOC(=O)C1=C(c2ccccc2)NC(=S)NC1C (stereo not drawn)	5	72*	-2	-72	-8	6
Cc1cc(C)c(NC(=O)Cn2cnc3c(oc4ccccc43)c2=O)c(C)c1	-7	-11	-8	11	52*	1
CCOc1ccc(-n2c(=O)c3c(C)c(C)sc3n(CC(=O)NCc3ccco3)c2=O)cc1	0	-13	0	13	8	-5
NC(=S)NN=C(c1ccc(Br)cc1)C1CC1	7	79*	2	-79	1	-9
CCOc1ccc(C(=O)NCCc2ccc3c(c2)OCCO3)cc1	-2	9	-6	-9	-9	-6
COc1cc(NC(=O)c2cccc(Cl)c2)ccc1NC(=O)c1cccs1	-3	75*	-3	-75	-8	-6
CC(O)c1cccc(-c2ccc(CN3C[C@]4(CO)O[C@@H](CO)C[C@@H]4S3(=O)=O)cc2)c1 (stereo partly drawn)	-8	25	-1	-25	-4	-6
CC(C)CN(C(=O)c1cccc(S(=O)(=O)N2CCN(Cc3ccccc3)CC2)c1)C1CCS(=O)(=O)C1 (stereo not drawn)	-9	5	7	-5	-6	-11
CN(C)C/C=C(\c1ccc(Br)cc1)c1cccnc1	5	-3	-1	3	-1	10
Cc1cc(NC(=O)c2ccc(C)s2)n(-c2nc3ccccc3[nH]2)n1	-12	72*	-1	-72	-28	-5
Cc1ccc(CNC(=O)c2cc(S(=O)(=O)N3CCCCC3)ccc2N2CCOCC2)cc1	-12	22	0	-22	-7	3
Cc1nc(C(=O)Nc2cc(F)cc(Cl)c2)sc1C1(C)CC(c2ccccc2)=NO1 (stereo not drawn)	9	80*	-2	-80	-10	2
Cc1ccc2nc3n(c(=O)c2c1)-c1ncccc1C(=O)NC3Cc1ccc(O)cc1 (stereo not drawn)	0	/	/	/	/	3
CC(=O)Oc1ccc(C(=O)Nc2ccccc2C(=O)Nc2ccc(C(=O)O)cc2)cc1	3	20	-3	-20	-4	-10
O=C(CCCN1C(=O)S/C(=C\c2ccccc2)C1=O)NNC(=O)c1ccccc1O	7	23	3	-23	1	-8
COc1cc(/C=N/NC(=O)c2cc(C)oc2C)ccc1OCc1ccccc1	-1	79*	2	-79	13	1
COc1ccccc1N(C)S(=O)(=O)c1ccc(C(=O)NNC(=O)c2ccccc2O)cc1	2	126*	2	-126	8	-6
